Experimental data pooled from the literature.
Target: SRSF protein kinase 1 (SRPK1, Homo sapiens, UniProt Q96SB4)

Structure (SMILES) | observed | method | tested at | remaining binding
COCCOc1nc(-c2ccc(Cl)nc2)nc2c1CN(C(=O)c1ncn3ccccc13)CC2 | cell-free assay | competition with immobilised ligand | 0.1 µM | 86%
COc1cnc(Nc2cccc(S(N)(=O)=O)c2)nc1N1CCN(c2ccccc2)C(=O)C1 | binding | competition with immobilised ligand | 1 µM | 100%
CN(C)C(=O)Cn1cc(-c2nc([C@@](C)(c3ccc(-c4cnc(N)nc4)cc3)C3CC3)no2)cn1 | cell-free assay | competition with immobilised ligand | 1 µM | 100%
Nc1ncc2c(n1)-c1c([nH]c3ccc(C#CC4CC4)cc13)CCCC2 | binding | competition with immobilised ligand | 1 µM | 87%
CN(C)c1nccc(-c2cnc3ncccn23)n1 | binding | – | 1 µM | 82%
O=C(c1ccc(Nc2ncc(Cl)c(-c3cc4ccccc4s3)n2)cc1)N1CCC(N2CCCC2)CC1 | binding | competition with immobilised ligand | 1 µM | 100%
N[C@H]1CCN(c2nccc(-c3cnn4ncccc34)n2)C1 | binding | – | 1 µM | 84%
CCN1CCN(Cc2ccc(C(=O)Nc3ccc(C)c(Oc4ccc5c(c4)CC(=O)N5)c3)cc2C(F)(F)F)CC1 | binding | competition with immobilised ligand | 1 µM | 98%
Cc1cnn2ncc(-c3ccnc(N(C)C)n3)c2c1 | binding | – | 1 µM | 100%
O=C(Nc1c[nH]nc1C(=O)NC1CCNCC1)c1cc(F)cc(F)c1 | binding | competition with immobilised ligand | 1 µM | 100%
CCOCCn1cc(C(=O)Nc2ccc(-n3nc(-c4cccnc4)cc3C(F)(F)F)cn2)ccc1=O | cell-free assay | competition with immobilised ligand | 1 µM | 98%
O=C(NCCCN1CCOCC1)c1ccc(Nc2nccc(-c3cc4ccccc4s3)n2)cc1 | binding | competition with immobilised ligand | 1 µM | 100%
COc1ncc2cc3ccccc3nc2c1C#N | cell-free assay | competition with immobilised ligand | 5 µM | 96%
Cc1noc([C@H]2C[C@@H](c3ccc(C(F)(F)F)cc3)CN(C(=O)N3CCS(=O)(=O)C3)C2)n1 | cell-free assay | competition with immobilised ligand | 1 µM | 100%
CN(c1nccc(-c2cnn3ncccc23)n1)C1CC1 | binding | – | 1 µM | 88%
Cc1cnc(Nc2ccc(C(=O)N3CCC(N4CCCC4)CC3)cc2)nc1-c1cc2ccccc2s1 | binding | competition with immobilised ligand | 1 µM | 100%
CNCc1ccccc1-c1csc([C@H](C)Nc2nc(C)nc3cc(OC)c(OC)cc23)c1 | cell-free assay | competition with immobilised ligand | 1 µM | 100%
COc1ccnn2ncc(-c3ccnc(N(C)C)n3)c12 | binding | – | 1 µM | 85%
CNC(=O)Nc1ccc2c(c1)[C@@]1(CC2)OC(=O)N(CC(=O)N(Cc2ccc(F)cc2)[C@@H](C)C(F)(F)F)C1=O | cell-free assay | competition with immobilised ligand | 1 µM | 100%
CN(C)c1ncc(F)c(-c2cnn3ncccc23)n1 | binding | – | 1 µM | 95%
FC(F)(F)Oc1cccc(-c2cnc3ccc(-c4ccncc4)nn23)c1 | binding | competition with immobilised ligand | 5 µM | 70%
